Test results taken from ChEMBL document CHEMBL1133441, “Development of novel quinone phosphorodiamidate prodrugs targeted to DT-diaphorase” (2000).

Legend:
[1] = target: NAD(P)H dehydrogenase [quinone] 1 (Homo sapiens) (UniProt P15559); assay: Ratio of Kcat and Km
Outline: (§1)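 Purified human DT-diaphorase (4.8 × 10-4 mg) with 1 mM NADH, 55 µM cytochrome c, 0.01 mM dithiothreitol in 0.05 M Tris pH 7.6; quinone in DMSO starts reaction. Run in triplicate at 25 °C, following cytochrome c reduction at 550 nm, no-enzyme background controls. Initial linear rates; KM and Vmax from Hanes plot.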

[2] = tested on: BE; assay: cytotoxic activity against human colon carcinoma BE cell lines.; type: functional
Outline: (§2)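 Clonogenic survival: exponentially growing cells suspended at 1.7-2 × 10^5 cells/mL in serum-free MEM/HEPES, exposed 2 h at 37 °C, 5% CO2 to five final drug concentrations (solvent ethanol or DMSO, at most 1%), washed, plated at 2-3 densities, grown 10 days. Crystal violet-stained colonies of ≥50 cells counted; LC99 from log surviving fraction vs concentration.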

[3] = tested on: HT-29; assay: cytotoxic activity against human colon carcinoma HT-29 cell lines.; type: functional; outline: as §2
[4] = target: NAD(P)H dehydrogenase [quinone] 1 (Homo sapiens) (UniProt P15559); assay: Ratio of Vmax and Km; set-up: unit not given here; outline: as §1
[5] = target: NAD(P)H dehydrogenase [quinone] 1 (Homo sapiens) (UniProt P15559); assay: Kinetic analysis using purified human DT-diaphorase.; outline: as §1

Chain of NAD(P)H dehydrogenase [quinone] 1 (Homo sapiens) (P15559 whole entry): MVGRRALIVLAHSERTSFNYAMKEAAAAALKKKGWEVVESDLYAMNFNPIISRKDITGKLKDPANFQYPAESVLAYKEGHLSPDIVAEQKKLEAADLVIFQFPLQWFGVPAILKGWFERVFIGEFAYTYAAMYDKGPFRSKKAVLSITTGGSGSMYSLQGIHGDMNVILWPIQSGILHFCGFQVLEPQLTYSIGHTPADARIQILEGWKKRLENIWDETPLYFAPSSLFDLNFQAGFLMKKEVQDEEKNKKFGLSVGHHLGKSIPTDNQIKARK

| SMILES | Ratio [1] | LC99 [2] | LC99 [3] | Ratio [4] | k cat [5] |
| --- | --- | --- | --- | --- | --- |
| CSC1=C(COP(N)(=O)N(CCCl)CCCl)C(=O)c2ccccc2C1=O (stereo not drawn) | 1.2 | 5.9 µM | 4.2 µM | 1.1 | 72 s⁻¹ |
| CC1=CC(=O)c2ccccc2C1=O | 5.8 |  |  | 0.5 | 700 s⁻¹ |
| O=C1C=C(COP(=O)(NCCCl)NCCCl)C(=O)c2ccccc21 | 2.3 | 7.8 µM | 14 µM | 2.1 | 88 s⁻¹ |
| CC(=O)OCC1=CC(=O)c2ccccc2C1=O | 1.6 | 22 µM | 64 µM | 1.4 | 280 s⁻¹ |
| NP(=O)(OCC1=CC(=O)c2ccccc2C1=O)N1CCOCC1 (stereo not drawn) | 0.16 | 72 µM | 89 µM | 0.83 | 15 s⁻¹ |
| CC1=C(COP(N)(=O)N(CCCl)CCCl)C(=O)c2ccccc2C1=O (stereo not drawn) | 8.6 | 1 µM | 2.1 µM | 0.76 | 78 s⁻¹ |
| NP(=O)(OCC1=CC(=O)c2ccccc2C1=O)N(CCBr)CCBr (stereo not drawn) | 2.2 | 4.6 µM | 7.8 µM | 2 | 46 s⁻¹ |
| Cn1c(COP(N)(=O)N(CCBr)CCBr)nc2c1C(=O)C=CC2=O (stereo not drawn) | 3.1 | 120 µM | 130 µM | 0.28 | 66 s⁻¹ |
| CC1=C(COP(N)(=O)N(CCBr)CCBr)C(=O)c2ccccc2C1=O (stereo not drawn) | 9.1 | 1.2 µM | 1.7 µM | 0.81 | 63 s⁻¹ |
| CN(CCBr)P(=O)(OCC1=CC(=O)c2ccccc2C1=O)N(C)CCBr | 1.3 | 1.2 µM | 4.5 µM | 1.1 | 115 s⁻¹ |
| NP(=O)(OCC1=CC(=O)c2ccccc2C1=O)N(CCCl)CCCl (stereo not drawn) | 2 | 13 µM | 11 µM | 1.8 | 51 s⁻¹ |
| CC1=C(COP(=O)(N(C)CCBr)N(C)CCBr)C(=O)c2ccccc2C1=O | 0.5 | 0.44 µM | 1.5 µM | 0.44 | 180 s⁻¹ |
| Cn1c(COP(N)(=O)N(CCCl)CCCl)nc2c1C(=O)C=CC2=O (stereo not drawn) | 4.5 | 300 µM | 220 µM | 0.4 | 41 s⁻¹ |
| CN(CCCl)P(=O)(OCC1=CC(=O)c2ccccc2C1=O)N(C)CCCl | 1.4 | 2.8 µM | 4.5 µM | 1.2 | 190 s⁻¹ |
| NP(=O)(OCC1=C(Br)C(=O)c2ccccc2C1=O)N(CCCl)CCCl (stereo not drawn) | 3 | 3.3 µM | 4.1 µM | 2.7 | 97 s⁻¹ |
